According to the EternaBench riboswitch data:

System: MS2 coat protein
Experiment: apparent Kd, MS2 coat protein; higher = weaker binding; RNA-MaP array; FMN 200 µM where present
Method in brief: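 Two titrations, one without ligand and one with constant ligand, were run with SNAP-549-labelled MS2 coat protein from 0.7 or 1.5 nM, doubling to 3 µM. The targets were designs transcribed by stalled E. coli RNA polymerase on Illumina sequencing-chip clusters, in 100 mM Tris-HCl pH 7.5, 80 mM KCl, 4 mM MgCl2, BSA, DTT, yeast tRNA and Tween-20. The apparent Kd is the median of filtered per-cluster binding-curve fits, with green signal normalised to red-channel RNA signal and control-cluster median Fmax.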

[1] = designed as: OFF switch for flavin mononucleotide, no ligand
[2] = ligand present: flavin mononucleotide, designed as: OFF switch for flavin mononucleotide
[3] = designed as: ON switch for flavin mononucleotide, no ligand
[4] = ligand present: flavin mononucleotide, designed as: ON switch for flavin mononucleotide

Sequence | apparent Kd [1] [nM] | apparent Kd [2] [nM] | apparent Kd [3] [nM] | apparent Kd [4] [nM]
GGGAAGUUAGGAUAUGCUGCUCGUCACUUGCGUGAUGAGUAGCAGAAGGAACAUGAGGAUCACCCAUGUAAAGA | 34.3 | 37.5 |  | 
AAUCCACAUGAGGAUCACCCAUGUCAGGAUAUCGCGCGCGCGGUUUCGGUCGCGCGCGCGAGAAGGGACGGCUG | 28.8 | 51.7 |  | 
CUGCCCAGUGUGAGGAUAUACAAAGGAAUUCCUUGGUAGAAGGCACAUGAGGAUCACCCAUGUGACUCGCGGUA | 20.6 | 52.7 |  | 
CUGGUGUGAGGAUAUCAAAGACCUCGGGAUAGUACCGAGGAUGAGAAGGCACAUGAGGAUCACCCAUGUAACAA | 21.2 | 35.4 |  | 
GGGUCAACAUGAGGAUCACCCAUGUAGGAUAUCGCUAUUGUAAUCAUGAAACAUGAUUACAAUAGCGAGAAGGACAUAUGCAAA | 11.3 | 23.4 |  | 
UCUUUAUAGAUCCAUUUUAACUACAUGAGGAUCACCCAUGUGCAGGAUAUCGAUUGUUUUACUUUCGAGAAGGGCAAAUUCAGC | 57.6 | 131 |  | 
AAGGGAUGAGCGUAGGAUAUAGGAGAAGUGACAUGAGGAUCACCCAUGUAAAAGGAGGGAUGAGACUAGAAGGACGAGGUAGGAG |  |  | 107 | 125
UUGUUAUAUGUAGGAUAUGCAUAUUAUUAUUAUGCAGAAGGACAUGAGGAUCACCCAUGUGUAUUAUUAUUAUAUAUUAUAUAU | 23.2 | 33.2 |  | 
UGAUCUAUGUAGAAGGCCCAUAUCUAUAUUUAGGGAGGAUAUACAUGAGGAUCACCCAUGUAUAGAGCGGGUGGACCCGUCACC | 26.7 | 62.1 |  | 
ACAUGAGGAUCACCCAUGUGUGCAUAGGAUAUUGAGGAUCAGGGAUGUUUUUUUGGAUAUGCCCACAAGAAGGAUGAAAGUAUU |  |  | 13.2 | 12.6
AUAAAUAUAGCGAUAUGAUCGAGAGAUCAUGUCGCUAAUAUUAGAAGGACAUGAGGAUCACCCAUGUAGGAUAUGGGAGUAUAA |  |  | 107 | 55.1
ACCAUUUACUAAUUAUCUAUACAUGAGGAUCACCCAUGUUAAGAGGAUAUCAUCGUGAAACGCGAUGAGAAGGCUUAGCAUUCG | 55.2 | 172 |  | 
GUAGAGAUUACAUGAGGAUCACCCAUGUCAGAACGGGUAAUCAGAAGGUAUUAUUAGAGAAAGGGUAAGGAUAUGAUUUUUUAU |  |  | 735 | 617
CUCAGACAUGAGGAUCACCCAUGUGAGGAUAUGAUGCAGCAGUGGUCUACGCUGUGCAUCAGAAGGCACAUGUG | 36.5 | 12.5 |  | 
ACAUGAGGAUCACCCAUGUAUAGAAUUGAAUGUUAAGAUACGUAGGAUAUCGAGUUUAGUAUGAUCGAGAAGGACGAUCUGAUA |  |  | 19.8 | 13.6
ACUAGAUGAGGAUAUGCAUAUUUUCGUGUUCUUCUAGAUUAACAUGAGGAUCACCCAUGUAGAAGGCGUCUGGA | 17.8 | 26 |  | 
GUCCCUACAUGAGGAUCACCCAUGUGGGCGGUAAGGAGCCCACAGGAUAUGCGAAGUAGGACAUAGCAGAAGGGUGGUGUUCAG |  |  | 146 | 97.3
UACAUUUAACAGAAGGCGUUUAUAUUUAACUUACGAGGAUAUGUAUAACAUGAGGAUCACCCAUGUAACUUGGAUAGAAUAUCU |  |  | 9.46 | 8.32
UUAGCAACAUGAGGAUCACCCAUGUAGGAUAUCGCUAUUGUAAUCAUGAAACAUGAUUACAAUAGCGAGAAGGACAUAUGCUCC | 7.17 | 10.6 |  | 
AGAUUACGAGGAUAUCGAGUUUAGUACAUGAGGAUCACCCAUGUUAUCCAGGUCUCGUUUCGAGAAGGCGUGAUUC | 256 | 92.3 |  | 
UUUAAGUCAGGAUAUCGUUAAUUUAAUUAUUUGUUUUAGUUCGAGAAGGGACAUGAGGAUCACCCAUGUAAUUU | 38.8 | 41.8 |  | 
GGUGCGAUGUAGAAGGCAGAUCUGAUUCAGAUCUGAGGAUAUACAUGAGGAUCACCCAUGUAAACGCACCGCACGAGAGUGCAA | 6.6 | 8.12 |  | 
UGGGAUGGCUAGAAGGCUCCGUAUACUAAAGGGAGAGGAUAUGGCACAUGAGGAUCACCCAUGUGUACCUGUAGGUGAUCCACA | 276 | 70 |  | 
UUAAAUCAUGUAGGAUAUGCAUGGCGAAGCUACGCAGAAGGACAUGAGGAUCACCCAUGUUAUAGCUUCCCAGUUCGGAGGCAA | 63.8 | 230 |  | 
AAAGUUGGUAGGCCCUCGGAACAUGAGGAUCACCCAUGUAAGGAGGAUAUGCCCGGUACCCGCUGGCAGAAGGCCUUAUAAGAC | 6.74 | 42.5 |  | 
AAAACUCAGAUAGGAUAUAUAGGAUAACUUAAGACCUAACAUGAGGAUCACCCAUGUGAUUAUUCGUAGAAGGAUCAUUGAACC |  |  | 240 | 238
UAAAUGUGAGGAUAUCAGGUGUGCUAGAGAACUGGUACAUCUGAGAAGGCACAUGAGGAUCACCCAUGUUCUUC | 39 | 207 |  | 
AAAUCUCAGAUAGGAUAUAUAGGAUAACUUAAGACCUAACAUGAGGAUCACCCAUGUGAUUAUUCGUAGAAGGAUCAUUGACCC |  |  | 166 | 175

Sequence | apparent Kd [1] [nM] | apparent Kd [2] [nM] | apparent Kd [3] [nM] | apparent Kd [4] [nM]
UUUGAAUUGCAAGGAUAUCUUAUUUAGAUUUUAAGAGAAGGUGCUUUAUAGUUACAUGAGGAUCACCCAUGUAUUUCUUUUUAU |  |  | 25.5 | 17.7
CGAUAAUAUAGUUAUCCGUAGCGAACAUGAGGAUCACCCAUGUAGGAUAUGUUACUAAACUAGUAACAGAAGGGCAUGAGUCUU | 32.1 | 74.5 |  | 
UUUUUUGUUGUGAGGAUAUCGUAUUCUUUUUGUUACGAGAAGGCACAUGAGGAUCACCCAUGUUUCUUGAUGUU | 15.8 | 27.3 |  | 
ACAUACAUUCGAGGAUAUCGGUGAUUAAUAAUACGAGAAGGCGAUUUAAGGCAUAAAGCCUUAGACAUGAGGAUCACCCAUGUA |  |  | 97.9 | 43.8
GUUAUAAAGGUAGGAUAUUGUAUUAUAAUUAAAUAAGAAGGAUCUCACAUGAGGAUCACCCAUGUAAGAGGAUCACCCAUGUAG | 20.1 | 14.6 |  | 
GUUUUAUAGAUCCAUUUUAACAACAUGAGGAUCACCCAUGUGCAGGAUAUCGUUUGUUUUAUAUUCGAGAAGGGCAAAUUCAUU | 44.3 | 102 |  | 
AAUGCGGCAGGAUAUACAUGAGGAUCACCCAUGUAGAUCAGAUAUAUGGUCGAGCCAUGUAGAAGGGCCGCAAA | 30.8 | 110 |  | 
UUGGACGUCGUAGGAUAUGUAGGAUAUUCCUACAUGAGGAUCACCCAUGUUAACAUGGAAGAAGGACAGAAGGACGAUGUCCAU |  |  | 326 | 4.76
AAGAGUAGAGGAUAUACAUGAGGAUCACCCAUGUAAUCCAGAUAAGGAAGCAUGUCGUGUAGAAGGCUGCAUGA | 15.9 | 12.8 |  | 
UAUAUUAUUAUAGGAUAUGGAUAUGAUGCAUAUCCAGAAGGGUGAUUAUAAUAUAUUCUGUACAUGAGGAUCACCCAUGUUUAU |  |  | 258 | 75.9
CCAGAGGUCACAGGAUAUGACUCGUCCAAUUGGUCAGAAGGGUGAAUCACAUUAUGUAUACAUGAGGAUCACCCAUGUCCUACG |  |  | 64.4 | 165
UCCUGGCGAGGAUAUACAAAGUUUUUCACGUUUUGUUUCGAACAUGAGGAUCACCCAUGUAGAAGGUGCUACUG | 62.6 | 52.8 |  | 
AUCAGCUCGUCAGGAUAUACGUCACUGCUUCGGCAGUGUGGUAAGGUCACAUGAGGAUCACCCAUGUAGAAGGGACGAGCUGAU | 8.32 | 120 |  | 
GAUCAACAUGAGGAUCACCCAUGUGAGGAUAUGAUACUAUGUACUUCGGUACAUAGUAUCAGAAGGCACAUAAA | 67.9 | 218 |  | 
GUGCUUUGGGAGAAGGCCGUAUGCAAAGCAUACGGAGGAUAUUCAUACCGGAAACGGACAUGAGGAUCACCCAUGUGGCACAAA |  |  |  | 44.6
AUUGAUAUUGAGGAUAUGCUUUUAUUUGUUCUUGCAGAAGGCGAUACAUGAGGAUCACCCAUGUUUAUGGAAGU | 40.8 | 48 |  | 
CCACGAGACUAAGGAUAUGGAGUGUCAACAUAAAACAUGAGGAUCACCCAUGUAAAGAGUACGAUUCAGAAGGUAGAGACGUGG |  |  | 38.3 | 23.7
UAAAUGUGAGGAUAUUCGAAUAACACGGAGACGUGUUGUUCGGAGAAGGCACAUGAGGAUCACCCAUGUUCCUU | 22.7 | 219 |  | 
GUGCAUACGUGAGGAUAUGUAUUAGAUAGUGGUACAGAAGGCAUGUCAGAUGACAUGAGGAUCACCCAUGUUGGCACAAUGCGC |  |  | 137 | 30.5
GUAGCAUACCAAGGAUAUUCAGGGCGUGGAUAGACAUGAGGAUCACCCAUGUGGCGAAAGCCUAGGGAGAAGGUGGAAUGCUAC |  |  | 36.1 | 20.1
AAUGUACGAGGAUAUACAUAGAUACAGAUACAUGUAGACGUACAUGAGGAUCACCCAUGUAGAAGGCGUACAUA | 178 | 73.8 |  | 
AAAAAGUUAGGAUAUACAUGAGGAUCACCCAUGUACAUAUAUGGAGAAAAAAACAGUAGUAGAAGGGACAAAAA | 25.6 | 35.1 |  | 
UAUUAGUAAGGAUAUCUCGUCAUGGAGGAAACUCCAUGACGAGAGAAGGUACAUGAGGAUCACCCAUGUCUAUU | 16.1 | 18.3 |  | 
AAGGAUCGAGGAUAUACAUAGAUACAGAUUCAUGUAGAACUACAUGAGGAUCACCCAUGUAGAAGGCGAUCCUA | 38.4 | 291 |  | 
GCGCAGCUGGGUGAGGAUAUCGGUGGUAAAACAUGAGGAUCACCCAUGUCCGGAGCUCGGACUUCCGAGAAGGCACCCGGCUGCA |  |  | 39 | 9.8
UAGAGUCGCGUCAGGAUAUACCACUUAACCCAGUAGUAGAAGGGACAUGAGGAUCACCCAUGUCGGUGUUAGCC | 23.2 | 26.2 |  | 
UUACCUCAUGAGAAGGACAUGAGGAUCACCCAUGUAGGAUAUCAUGGGUCAGUGGAAUUGAAUCUUCGGAUUCAAUAACUCUAC |  |  | 140 | 44
